# TCR CD3 inh: inhibitors of human TCR-CD3 interaction | TAMRA-labeled TCR probe fluorescence, biochemical | inhibition, % at 9.4 µM | 360,000 tested, 0.37% active; in the data active = inhibition above about 19%;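 also: recombinant mutant TCR 2C K166C tagged with TAMRA read by polarization; 0% = receptor in buffer alone and 100% = receptor with positive control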
# mABHD4 FP: inhibitors of mouse ABHD4; Q8VD66; purified mABHD4, FP-Rh probe fluorescence polarization; AID 720543; inhibition, % at 8.92 µM; 370,000 tested, 0.54% active;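 active = inhibition exceeding the mean over every tested compound plus 3 SD, cut at about 30% in these data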;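 also: 0% = plate median of compound wells and 100% = S159A mutant with DMSO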
# Target sequence (Q8VD66 whole entry, looked up): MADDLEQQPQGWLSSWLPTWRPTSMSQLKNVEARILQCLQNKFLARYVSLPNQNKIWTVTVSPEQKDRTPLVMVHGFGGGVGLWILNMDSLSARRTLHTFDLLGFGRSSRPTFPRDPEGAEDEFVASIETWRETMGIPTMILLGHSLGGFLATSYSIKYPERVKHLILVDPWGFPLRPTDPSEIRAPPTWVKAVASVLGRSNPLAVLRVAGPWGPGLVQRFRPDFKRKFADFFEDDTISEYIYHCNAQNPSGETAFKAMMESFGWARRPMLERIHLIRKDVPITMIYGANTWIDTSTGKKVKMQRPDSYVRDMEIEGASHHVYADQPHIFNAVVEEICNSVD
#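 Test system: mABHD4 protein | Buffer or medium: HEPES pH 7.0 buffer, 150 mM NaCl, 0.01% Pluronic F-127 | Probe or stimulus: FP-Rh fluorescent activity-based probe, added after compound pre-incubation | Timing: Pre-incubation 45 min, probe exposure 60 min, at 25 °C | Technique: Fluorescence polarization, excitation 525 nm, emission 598 nm, BODIPY TMR filters | Repeats: Single well per compound (singlicate)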
# DAGLB inhibitor: diacylglycerol lipase beta (human) inhibition; Q8NCG7; HEK293T DAGLB membrane lysate, EnzChek fluorogenic substrate; inhibition, % at 5.17 µM; 340,000 tested, 0.059% active; AID 504411; in the data active = inhibition above about 34%;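 also: 0% = enzyme with vehicle and 100% = wells lacking enzyme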
# HTRA1 inhibitor: inhibitors of human serine peptidase HTRA1; Q92743; recombinant HTRA1, FP-rhodamine activity-based probe, fluorescence polarization; 340,000 tested, 0.5% active; inhibition, % at 5.96 µM; AID 504803; in the data active = inhibition above about 36%;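 also: 0% = enzyme with DMSO and 100% = wells lacking enzyme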
# SIAE inh: blocks human sialic acid acetylesterase. SIAE FP-Rh probe binding, fluorescence polarization. inhibition, % at 9.66 µM. AID 1053197. Q9HAT2. 370,000 tested, 0.69% active;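 active = inhibition above a cutoff: mean of compounds within the control limits plus 3 SD of those, cut at about 17% in these data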;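 also: 0% = plate median of compound wells and 100% = probe without SIAE protein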
# HTRA1 conf: HTRA1 (human) inhibition, confirmation; shares compounds with HTRA1 inhibitor; recombinant HTRA1, FP-rhodamine activity-based probe, fluorescence polarization; inhibition, % at 5.96 µM; 1,600 tested, 66% active;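 active = mean inhibition over three repeats above a set limit taken from the earlier primary screen, cut at about 37% in these data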;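 also: 0% = HTRA1 with DMSO and 100% = wells lacking HTRA1; inhibitors block probe binding so polarization drops and inhibition rises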
# * marks the source's active call; other numbers are inactive results; . = no result shown. Shown are actives, neighbours in structure and some others; about 1.5% of the full set was active somewhere.
SMILES,TCR CD3 inh,mABHD4 FP,DAGLB inhibitor,HTRA1 inhibitor,SIAE inh,HTRA1 conf
C[C@H](CO)N1C[C@H](C)[C@@H](CN(C)C(=O)Cc2cccnc2)Oc2ncc(C#CCc3ccccc3)cc2C1=O,1,1,.,.,0,.
O=C1CCC/C(=N/Nc2ccc(Cl)cc2)C1,2,18,6,37*,6,42*
Cc1nnc(SCC(=O)Nc2ccc3[nH]c(=O)[nH]c3c2)s1,5,-3,-2,7,1,.
CCOC(=O)[C@]12CCCCC/C=C\1N(CCc1ccc(Cl)cc1)C(=O)[C@H]2CC(=O)NCCCCc1ccccc1,.,-8,.,.,-8,.
CCOC(=O)COn1c(=O)c(-c2cccs2)[n+]([O-])c2ccccc21,-7,8,1,42*,0,10
COc1cc(C2Nc3cccc4cccc(c34)N2)cc(OC)c1O,-1,-2,7,39*,47*,35
COc1cccc(C=NNC(=O)c2ccncc2)c1O,-1,8,3,6,0,.
N=C1CCC(=N)c2c1c(O)c1ccccc1c2O,.,.,14,88*,.,110*
Nc1ccc(N2CCCCC2)cc1N1CCCCC1,0,23,4,51*,6,59*
COc1ncnc2sc(-c3ccccc3)cc12,-2,-6,-10,-8,5,.
Cc1ccnc(Nc2nc(-c3ccc(O)cc3O)cs2)c1,8,19,3,37*,10,44*
c1ccc2cc(N3CCCCC3)ccc2c1,11,-4,-5,1,0,.
CCCCCCCCCCCCNC[C@@H]1CSCCS(=O)(=O)N1,4,0,.,.,-5,.
O=[N+]([O-])c1ccc(Nc2nc(N/N=C/c3cccc(F)c3)nc(N3CCCC3)n2)cc1,1,5,-2,-47,-25,.
O=C(Oc1c(Cl)cc(Cl)c2cccnc12)c1cccc([N+](=O)[O-])c1,.,.,-1,55*,.,40*
c1ccc(-c2ccccc2C2Cc3nnccc3CN2)cc1 (configuration not stated),5,1,.,.,-4,.
COc1cccc(CNc2ccc(N3CCC(C)CC3)cc2)c1OC,-4,26,14,52*,3,46*
CCCCCCCCCCOC(=O)Cn1c(COc2ccc(OC)cc2)[n+](C)c2ccccc21,.,.,8,18,.,.
CC(C)NC(=O)Nc1ccc2c(c1)C(=O)N([C@H](C)CO)C[C@H](C)[C@@H](CN(C)S(=O)(=O)c1ccccc1)O2,-2,0,-4,3,-2,.
Cc1cc(N2CCN(CC(C)(C)O)C[C@@H]2C)ccc1N1CCN(CC(C)(C)O)[C@@H](C)C1,13,-1,.,.,3,.
COC(=O)[C@]12C[C@H](CC(=O)NCc3cccc(C(F)(F)F)c3)C(=O)N(Cc3ccc(Cl)cc3Cl)C1=C[C@H](COCc1ccccc1)O[C@@H]2C,.,-10,.,.,-7,.
O=C1c2ccccc2-c2onc3ccc(Oc4ccccc4)c1c23,-34,-31,12,39*,-6,22
O=C(Cc1ccc(NC(=O)C2CCCN(C(=O)c3ccccc3)C2)cc1)Nc1cccc(C(=O)N2CCCCC2)c1 (configuration not stated),7,2,.,.,-3,.
CCNc1cc(O)ccc1C,.,.,-1,71*,.,41*
O=C(NN=C1CCN(Cc2ccccc2)CC1)c1cc(Br)ccc1O,13,9,7,40*,11,13
SMILES,TCR CD3 inh,mABHD4 FP,DAGLB inhibitor,HTRA1 inhibitor,SIAE inh,HTRA1 conf
COc1cccc(C(=O)N2CCC[C@@H]2C(=O)N2CCC[C@@H]2C(=O)NCc2ccccc2)c1,3,1,.,.,0,.
Cc1c(N=C2C=CC(=O)c3ccccc32)c(=O)n(-c2ccccc2)n1C,2,10,2,37*,7,33
CC(NC(=O)CCC(=O)Nc1ccccc1O)c1ccccc1 (configuration not stated),-1,-8,.,.,0,.
C[C@@H]1C[C@H]2[C@@H](C)C(=O)N3[C@H](c4ccccc4)[C@H](C)C[C@H]3[C@@H](C)C(=O)N2[C@@H]1c1ccccc1,.,11,.,.,-4,.
Cc1ccc(NC(=S)N/N=C/c2ccc([N+](=O)[O-])s2)cc1,-9,3,19,59*,8,59*
Cc1cc2cc(CNC(=S)Nc3ccc(OC(F)(F)F)cc3)ccc2n1C,6,15,11,41*,1,11
CC(=O)N1CCN(S(=O)(=O)c2ccc3c(c2)oc(=O)n3C)CC1,.,-4,.,.,8,.
COc1ccc(-n2c(SCC(=O)N3CCCC3)nnc2-c2ccncc2)cc1,.,7,.,.,-7,.
CC1(C)CC2(CC(c3ccccc3F)c3ccc(O)c(O)c3O2)NC(=S)N1 (configuration not stated),6,21,7,61*,4,58*
CC1(C(=O)NNC(=O)c2cccc([N+](=O)[O-])c2)CC1Br (configuration not stated),-5,-5,-1,0,4,.
O=C(/C=C/c1ccc(O)c(O)c1)OCCc1ccccc1,3,16,5,64*,-7,71*
CC(OC(=O)c1c2c(nc3ccccc13)/C(=C\c1ccc3c(c1)OCO3)CCC2)C(=O)Nc1ccc(S(N)(=O)=O)cc1 (configuration not stated),.,.,-79,24,.,.
COC(=O)[C@]12C[C@H](CC(=O)N3CCCC3)C(=O)N(Cc3ccc4c(c3)OCO4)C1=C[C@H](C(C)(C)C)O[C@@H]2C,-6,-5,.,.,4,.
C#CCN1CC(COc2ccccc2)Oc2cccc(Oc3ccc(C(C)C)cc3)c2S1(=O)=O (configuration not stated),7,-7,.,.,-4,.
CCc1cc(=O)oc2cc(C)cc(OC(=O)c3ccco3)c12,-6,1,3,48*,-3,26
COc1cccc(/C=N/NC(=O)c2nc(-c3ccccc3)cc(-c3ccccc3)n2)c1O,5,2,9,43*,3,57*
CCN(CC)c1ccc(N)cc1,.,.,9,44*,.,66*
OC(c1ccccc1)(c1ccccc1)C1CCN(CCCOc2ccccn2)CC1,5,-4,.,.,12,.
CC(=NNc1nc2ccccc2s1)c1ccncn1,7,17,1,48*,5,34
N#Cc1c(N)[nH]c2ccc(Sc3ccccc3)cc12,5,13,-3,41*,9,33
CC[C@H](C)[C@H]1CNC(=O)C(=O)N1CC1CCN(CC(C)C)CC1,3,-1,.,.,4,.
COCC(=O)N[C@H]1C[C@@H]2O[C@@H](CO)CC[C@@H]2O[C@@H]1CCc1ccc(-c2ccccc2)cc1,.,4,.,.,-6,.
CCOC(=O)CN1C(=O)[C@]2(OCCC=C[C@H]2C)c2c(Br)cccc21,0,3,.,.,-8,.
COc1ccc(NC(=O)CC2Nc3cccc4cccc(c34)NC2=O)cc1 (configuration not stated),3,18,10,52*,2,9

# Compound activity (PubChem BioAssay)
